Assay results of several laboratories.
Matrix: plasma

Compound	species	route	dose	notes	endpoint	result
O=C1CCC(N2Cc3cc(NC(=O)c4cccc(F)c4)ccc3C2=O)C(=O)N1 (stereo not drawn)	female CD-1 mouse	intravenous	3 mg/kg	–	clearance	24 mL/min/kg
CCN1CCN(Cc2ccc(NC(=O)c3ccc(C)c(NC(=O)c4cncc(-c5cccs5)c4)c3)cc2C(F)(F)F)CC1	mouse	intraperitoneal	20 mg/kg	single dose	CL/F	151 mL/min/kg
N[C@@H](CC(=O)O)Cn1nnc(-c2ccc(Oc3ncc(Cl)cc3F)cc2)n1	male beagle dog	oral	0.5 mg/kg	–	Cmax	5.7 ng/mL
O=C1CCC(N2Cc3cc(Nc4noc5cc(F)ccc45)ccc3C2=O)C(=O)N1 (stereo not drawn)	female CD-1 mouse	intravenous	3 mg/kg	–	clearance	55 mL/min/kg
CC(=O)CC(=O)C1CC(C)C(=O)C1=O (stereo not drawn)	male Sprague-Dawley rat	oral	100 mg/kg	–	Tmax	4.8 min
O=C1CC[C@H](N2Cc3cc(N4CCN(CC5CCN(c6ccc([C@@H]7c8ccc(O)cc8CC[C@@H]7c7ccccc7)cc6)CC5)CC4)ccc3C2=O)C(=O)N1	female Sprague-Dawley rat	oral	20 mg/kg	fed	Tmax	320 min
Cc1c(C(=O)O)ccc2c3n(nc12)[C@@H]1[C@H](C3)N(CC2CC2)[C@@]2(C(=O)Nc3cc(Cl)ccc32)[C@H]1c1cccc(Cl)c1F	male dog	oral	2 mg/kg	–	Cmax	3.5 µM
COc1cc2c3c(n(CCCNCCO)c(=O)c2cc1OC)-c1nc2c(cc1C3=O)OCO2	male CD-1 mouse	intravenous	1 mg/kg	–	clearance	107 mL/min/kg
N#C[C@@]12C[C@@H]1[C@@H](n1cnc3c(N[C@@H](C4CCC4)C4CC4)nc(I)nc31)[C@H](O)[C@@H]2O	male Wistar rat	oral	10 mg/kg	–	Tmax	120 min
Cc1cc2sc(N)nc2c2cccnc12	female BALB/c mouse	intraperitoneal	30 mg/kg	single dose	CL/F	11 mL/min/kg
Cc1cc([C@@H](C)Nc2ccccc2C(=O)O)c2nc(N3CCC(F)(F)CC3)c(C#N)c(=O)n2c1	male beagle dog	intravenous	2 mg/kg	–	clearance	64 mL/min/kg
CC(=Nc1ccc(N=Cc2cnccn2)cc1)N(C)C	male Sprague-Dawley rat	oral	200 mg/kg	–	Tmax	4.98 min
O=C(C=Cc1ccccc1)Nc1cc(-c2ccnc(N3CCC(O)CC3)c2)ccn1	female Sprague-Dawley rat	intravenous	5 mg/kg	–	Tmax	4.98 min
CCNCCCn1c2c(c3cc(OC)c(OC)cc3c1=O)C(=O)c1cc3c(nc1-2)OCO3	male CD-1 mouse	intravenous	1 mg/kg	–	clearance	107 mL/min/kg
CC1=NN(/C(=N/c2nnc(C)s2)Nc2ccc(C)c(C)c2)C(c2cc(F)c(F)c(F)c2)S1 (stereo not drawn)	male CD-1 mouse	intravenous	1 mg/kg	–	clearance	121 mL/min/kg
